The values that follow come from ChEMBL document CHEMBL3526063, “Metabolism and pharmacokinetics of JM6 in mice: JM6 is not a prodrug for Ro-61-8048” (Drug Metab Dispos, 2012).

The nature of data set [1]: AUClast in C57BL/6N mouse treated with JM6 (containing <0.4% Ro-61-8048) at 9 mg/kg, po and Ro-61-8048 at 1 mg/kg, po drugs administered via gavage by LC-MS/MS analysis. The data set is classed as ADME, organism-based. On the set-up: dose 9 mg/kg, time 0 - last, route oral. Particulars: plasma. In outline:
(§1)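 Male C57BL/6N mice were dosed by oral gavage at 10 mL/kg with a fine suspension in 10% hydroxypropyl-β-cyclodextrin in 50 mM phosphate buffer, pH 7. Plasma was taken at non-serial time points (n=3 per time point), extracted with 0.1% formic acid in acetonitrile containing diclofenac as internal standard, and quantified by UPLC-MS/MS. Composite non-compartmental parameters came from mean concentrations; AUClast by linear trapezoid, kel from at least three terminal points.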

Data set [2] is described as follows: AUC(infinity) in C57BL/6N mouse treated with JM6 (containing <0.4% Ro-61-8048) at 9 mg/kg, po and Ro-61-8048 at 1 mg/kg, po drugs administered via gavage by LC-MS/MS analysis. The data set is classed as ADME, organism-based. On the set-up: dose 9 mg/kg, time infinity, route oral. The conditions noted are these: plasma. Put shortly:
as §1

Data set [3] is described as follows: Half life in C57BL/6N mouse treated with JM6 (containing <0.4% Ro-61-8048) at 9 mg/kg, po and Ro-61-8048 at 1 mg/kg, po drugs administered via gavage by LC-MS/MS analysis. The data set is classed as ADME, organism-based. Particulars: in vivo. Put shortly: as §1
Data set [4] deals with Mus musculus. As to the kind of experiment: Dose normalised AUC in C57BL/6N mouse treated with JM6 (containing <0.4% Ro-61-8048) at 10 mg/kg, po and Ro-61-8048 at 0.05 mg/kg, po drugs administered via gavage by LC-MS/MS analysis. The data set is classed as ADME, organism-based. Particulars: in vivo. In outline: as §1
The nature of data set [5]: Oral bioavailability in C57BL/6N mouse treated with JM6 (containing <0.4% Ro-61-8048) at 10 mg/kg and Ro-61-8048 at 0.05 mg/kg drugs administered via gavage by LC-MS/MS analysis. The data set is classed as ADME, organism-based. Particulars: in vivo. Put shortly:
(§2)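 Male C57BL/6N mice dosed by oral gavage (10 mL/kg) as fine suspensions in 10% hydroxypropyl-β-cyclodextrin in 50 mM phosphate buffer pH 7; dose formulations verified by LC-MS/MS. Plasma analysed by LC-MS/MS; composite non-compartmental parameters from mean concentrations (n=3 per time point), C0 set to zero. %F = dose-normalised po AUCinf over dose-normalised iv AUCinf, only within linear range.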

Data set [6] in a line: Cmax in C57BL/6N mouse treated with JM6 (containing <0.4% Ro-61-8048) at 10 mg/kg, po and Ro-61-8048 at 0.05 mg/kg, po drugs administered via gavage by LC-MS/MS analysis. On the set-up: dose 10 mg/kg, route oral. The conditions noted are these: in vivo. The data set is classed as ADME, organism-based. In outline: as §1
Data set [7] deals with Mus musculus. As to the kind of experiment: Dose normalised Cmax in C57BL/6N mouse treated with JM6 (containing <0.4% Ro-61-8048) at 10 mg/kg, po and Ro-61-8048 at 0.05 mg/kg, po drugs administered via gavage by LC-MS/MS analysis. The conditions noted are these: in vivo. The data set is classed as ADME, organism-based. Put shortly:
as §1

A short description of data set [8]: Half life in C57BL/6N mouse treated with JM6 (containing <0.4% Ro-61-8048) at 10 mg/kg, po and Ro-61-8048 at 0.05 mg/kg, po drugs administered via gavage by LC-MS/MS analysis. The data set is classed as ADME, organism-based. The conditions noted are these: in vivo. Put shortly:
as §1

Data set [9] in a line: Tmax in C57BL/6N mouse treated with JM6 (containing <0.4% Ro-61-8048) at 25 mg/kg, po and Ro-61-8048 at 0.05 mg/kg, po drugs administered via gavage by LC-MS/MS analysis. The data set is classed as ADME, organism-based. Particulars: in vivo. In outline: as §2
Data set [10] can be described thus: Half life in C57BL/6N mouse treated with JM6 (containing <0.4% Ro-61-8048) at 25 mg/kg, po and Ro-61-8048 at 0.05 mg/kg, po drugs administered via gavage by LC-MS/MS analysis. The data set is classed as ADME, organism-based. The conditions noted are these: in vivo. In outline:
as §1

Data set [11] in a line: AUClast in C57BL/6N mouse treated with JM6 (containing <0.4% Ro-61-8048) at 50 mg/kg, po and Ro-61-8048 at 0.05 mg/kg, po drugs administered via gavage by LC-MS/MS analysis. The data set is classed as ADME, organism-based. On the set-up: dose 50 mg/kg, time 0 - last, route oral. The conditions noted are these: plasma. In outline: as §1
Data set [12] can be described thus: Metabolic stability in human liver microsomes assessed as half life at 5 uM after 5 to 40 mins by LC-MS/MS analysis. The data set is classed as ADME. A general note: Liver microsomes are vesicles of endoplasmic reticulum, rich in cytochrome P450 enzymes.
Data set [13] in a line: Metabolic stability in rat plasma assessed as half life at 5 uM after 10 to 1440 mins by LC-MS/MS analysis. The data set is classed as ADME, cell-free.
Data set [14] in a line: Metabolic stability in human plasma assessed as half life at 5 uM after 10 to 1440 mins by LC-MS/MS analysis. The data set is classed as ADME, cell-free.
The nature of data set [15]: Efflux ratio of permeability from basolateral to apical side over apical to basolateral side in MDCK2 cells at 10 uM after 1 hr by LC-MS/MS analysis. The data set is classed as ADME, cell-based, Canis lupus familiaris, MDCK-II. The conditions noted are these: dog. In outline: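 MDCKII wild-type and MDR1 cells grown on Transwells 3 days at 2×10^5 cells/well. Compound 10 μM in HBSS with 25 mM HEPES pH 7.4, added apical or basolateral in duplicate, 1 h at 37 °C. Lucifer Yellow monitored monolayer integrity; wells above 100 nm/s rejected. Both chambers sampled, LC-MS/MS; Papp A>B and B>A, ratio B>A:A>B.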

Another data set deals with MDR1. As to the kind of experiment: Apparent permeability from basolateral to apical side in MDCK2-MDR1 cells at 10 uM after 1 hr by LC-MS/MS analysis. The data set is classed as ADME, cell-based, Canis lupus familiaris, MDCK-II. The conditions noted are these: dog, MDCK-MDR1. Put shortly: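 MDCKII wild-type or MDR1 monolayers were grown 3 days on Transwells after seeding at 2×10^5 cells/well. Compound at 10 µM in HBSS with 25 mM HEPES, pH 7.4, was added apically or basolaterally in duplicate, with Lucifer Yellow as an integrity marker (wells above 100 nm/s rejected).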

For data set [16], the system named is Mus musculus. As to the kind of experiment: Dose normalised AUC in C57BL/6N mouse treated with JM6 (containing <0.4% Ro-61-8048) at 25 mg/kg, po and Ro-61-8048 at 0.05 mg/kg, po drugs administered via gavage by LC-MS/MS analysis. The data set is classed as ADME, organism-based. Particulars: in vivo. Put shortly: as §1
The subject of data set [17] is Mus musculus. As to the kind of experiment: Dose normalised Cmax in C57BL/6N mouse treated with JM6 (containing <0.4% Ro-61-8048) at 25 mg/kg, po and Ro-61-8048 at 0.05 mg/kg, po drugs administered via gavage by LC-MS/MS analysis. Particulars: in vivo. The data set is classed as ADME, organism-based. In outline: as §1
Data set [18] in a line: Metabolic stability in mouse plasma assessed as half life at 5 uM after 10 to 1440 mins by LC-MS/MS analysis. The data set is classed as ADME, cell-free.
Data set [19] addresses Kynurenine 3-monooxygenase (Mus musculus, UniProt Q91WN4). As to the kind of experiment: Inhibition of C57BL/6J mouse KMO assessed as 3-hydroxykynurenine formation preincubated for 5 mins using 100 uM kynurenine as substrate by LC-MS/MS analysis. In outline: (§3)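 Liver mitochondrial KMO preparation (mouse C57 BL/6J, rat Wistar, human) at 0.3 mg protein/mL in 100 mM potassium phosphate pH 7.4 with 200 µM NADPH, 0.4 U/mL G6PDH, 3 mM glucose 6-phosphate. Compound pre-incubated 5 min at 25°C, then 100 µM kynurenine added; 40 min (rodent) or 60 min (human). Stopped with TCA; 3-hydroxykynurenine by LC-MS/MS. IC50 from 8-point 3-fold dilutions (top 3 or 30 µM), triplicates, n≥2 runs.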

The target in data set [20] is Kynurenine 3-monooxygenase (Rattus norvegicus, UniProt O88867). As to the kind of experiment: Inhibition of Wistar rat KMO assessed as 3-hydroxykynurenine formation preincubated for 5 mins using 100 uM kynurenine as substrate by LC-MS/MS analysis. Put shortly: as §3
Sequence of Kynurenine 3-monooxygenase (Rattus norvegicus, UniProt O88867) (O88867 whole entry): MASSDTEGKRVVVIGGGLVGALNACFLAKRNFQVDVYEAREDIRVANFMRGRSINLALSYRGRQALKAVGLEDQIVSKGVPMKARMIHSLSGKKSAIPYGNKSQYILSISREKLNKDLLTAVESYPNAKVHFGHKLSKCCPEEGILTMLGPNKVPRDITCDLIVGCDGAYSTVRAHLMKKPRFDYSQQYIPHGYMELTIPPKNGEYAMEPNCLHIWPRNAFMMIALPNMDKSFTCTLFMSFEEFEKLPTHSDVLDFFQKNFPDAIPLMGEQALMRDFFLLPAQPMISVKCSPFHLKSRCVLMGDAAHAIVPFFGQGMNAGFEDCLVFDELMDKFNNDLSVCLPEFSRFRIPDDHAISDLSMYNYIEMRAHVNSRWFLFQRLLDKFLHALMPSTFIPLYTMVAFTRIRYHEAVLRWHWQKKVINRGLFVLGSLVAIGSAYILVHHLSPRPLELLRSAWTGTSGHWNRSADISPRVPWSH

Sequence of Kynurenine 3-monooxygenase (Mus musculus, UniProt Q91WN4) (Q91WN4 whole entry): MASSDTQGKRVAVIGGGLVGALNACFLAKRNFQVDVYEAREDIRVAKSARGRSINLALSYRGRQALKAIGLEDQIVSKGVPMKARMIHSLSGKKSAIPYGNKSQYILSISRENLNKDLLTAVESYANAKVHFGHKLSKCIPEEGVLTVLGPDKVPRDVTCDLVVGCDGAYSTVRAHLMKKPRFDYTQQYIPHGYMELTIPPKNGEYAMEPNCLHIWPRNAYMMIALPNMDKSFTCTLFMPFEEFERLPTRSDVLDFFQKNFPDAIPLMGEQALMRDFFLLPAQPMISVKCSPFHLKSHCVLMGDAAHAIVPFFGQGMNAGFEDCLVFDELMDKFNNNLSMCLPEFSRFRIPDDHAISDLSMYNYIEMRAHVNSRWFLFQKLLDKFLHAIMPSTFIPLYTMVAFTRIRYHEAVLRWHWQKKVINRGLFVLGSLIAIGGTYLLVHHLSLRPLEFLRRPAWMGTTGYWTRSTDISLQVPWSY

A word on the AUC(0-t): it is exposure summed from dosing to a finite time, without extrapolation to infinity. High values mean high exposure, low ones low exposure. What is called AUC(0-inf) is total exposure, with the tail of the curve extrapolated. As usually defined, the half-life is how long it takes for the measured level to halve. Usually bioavailability stands for dose-corrected exposure relative to a reference, in per cent. High values mean good availability, low ones poor availability. The term Cmax denotes the peak of the concentration-time curve. In general, Tmax refers to the time at which the peak concentration occurs. As usually defined, the efflux ratio is a quotient of directional permeabilities that is used to spot active efflux. As usually defined, the Papp B→A is the apparent permeability from the basolateral to the apical side of a cell layer. Broadly, the IC50 is the concentration that gives 50% inhibition. On to `COc1ccc(S(=O)(=O)Nc2nc(-c3cccc([N+](=O)[O-])c3)cs2)cc1OC`, for which the values for the AUC(0-t) in data set [1] and in data set [11] were 110 µM·h and 7.9 µM·h, respectively. Besides, the AUC(0-inf) in [2] was determined as 110 µM·h. Further, the half-life in data set [3] was 4.4 h; in data set [8] it was 5.8 h; in data set [10] it was 5.2 h. Moreover, the AUC/dose in the data set with Mus musculus [4] worked out at 100000 nM·kg·h/mg; with Mus musculus [16], 180000 nM·kg·h/mg. Besides, the bioavailability in [5] was 80%. For the same compound, in [6], the Cmax turned out to be 530 nM. The Cmax/dose in the data set with Mus musculus [7] was 11000 nM; with Mus musculus [17] it was 16000 nM. In data set [9], the Tmax was determined as 2 h. Besides, the half-life at 5 µM in [12] was 0.2 h; in data set [13], greater than 24 h; in [14] it was greater than 24 h; in data set [18] it was greater than 24 h. The efflux ratio at 1 h, 10 µM in [15] (MDCK) came out at 0.8. Moreover, the Papp B→A at 1 h, 10 µM in the data set with MDR1 came to 33 ×10⁻⁶ cm/s. Further, the IC50 in data set [19] was 0.09 µM; in data set [20] it was 0.022 µM.
On to `COc1ccc(S(=O)(=O)Nc2nc(-c3cccc([N+](=O)[O-])c3)c(CN3CCCCC3)s2)cc1OC`, for which the AUC(0-t) in data set [1] was 1.1 µM·h; in data set [11] it was 9.6 µM·h. This compound gave an AUC(0-inf) in [2] of 1.1 µM·h. Besides, the half-life in data set [3], in [8] and in [10] was 0.7 h throughout. Further, the AUC/dose in the data set with Mus musculus [4] was determined as 130 nM·kg·h/mg; in the data set with Mus musculus [16], 190 nM·kg·h/mg. For the same compound, the bioavailability in data set [5] was 13%. The compound also returned a Cmax in data set [6] of 1900 nM. Further, the Cmax/dose amounted to 190 nM in the data set on Mus musculus [7] and 140 nM with Mus musculus [17]. The Tmax in data set [9] came out at 0.5 h. Besides, the half-life at 5 µM was greater than 1.62 h in data set [12], greater than 24 h in [13], greater than 24 h in [14] and greater than 24 h in data set [18]. Further, in data set [15] (mdck-ii, 1 h, 10 µM), the Ratio worked out at 5.3. Also, the Papp B→A at 1 h, 10 µM in the data set with MDR1 was determined as 43 ×10⁻⁶ cm/s. For the same compound, the IC50 came to 20 µM in [19] and 7.1 µM in data set [20].
